From ChEMBL document CHEMBL4689842, “EUbOPEN Chemogenomics Library wave 1” (2021)
Several values for one entry are separate records, joined by “and”; a condition that tells them apart may be missing. Equal entries are not always repeated.

Tested on: HEK-293T
Assay: Multiplex assay against HEK293T;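 as to Population Tubulin-Different-Phenotype (%): share of the cells with healthy nuclei that show this phenotype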
Format: toxicity, cell-based
Details: human
How it was run: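 Hoechst33342, BioTracker Green Microtubule Cytoskeleton Dye, MitoTracker Red and Annexin V Alexa Fluor 680 were added to live cells at seeding, and imaging on a CQ1 microscope at 37°C and 5% CO2 followed compound addition. Gating by CellPathfinder machine learning separated cells into Hoechst high-intensity objects or normal cells, then normal cells into healthy, pyknosed or fragmented nuclei, then pyknosed cells into mitotic or apoptotic. Per cents of healthy-nucleus cells are reported for the tubulin, mitochondrial-mass and membrane-permeability phenotypes.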

[1] = 12 h, 1 µM, compound concentration 1 uM, replicate 1
[2] = 12 h, 1 µM, compound concentration 1 uM, replicate 2
[3] = 24 h, 1 µM, compound concentration 1 uM, replicate 1
[4] = 24 h, 1 µM, compound concentration 1 uM, replicate 2
[5] = 12 h, 10 µM, compound concentration 10 uM, replicate 1
[6] = 12 h, 10 µM, compound concentration 10 uM, replicate 2
[7] = 24 h, 10 µM, compound concentration 10 uM, replicate 1
[8] = 24 h, 10 µM, compound concentration 10 uM, replicate 2
[9] = 48 h, 1 µM, compound concentration 1 uM, replicate 1
[10] = 48 h, 1 µM, compound concentration 1 uM, replicate 2
[11] = 48 h, 10 µM, compound concentration 10 uM, replicate 1
[12] = 48 h, 10 µM, compound concentration 10 uM, replicate 2

Cn1cc(C2=C(c3cn(C4CCN(Cc5ccccn5)CC4)c4ccccc34)C(=O)NC2=O)c2ccccc21 [ENZASTAURIN]
Population Apoptotic (%) [1]: 23% and 42% | Population Fragmented Nuclei (%) [1]: 18% and 16% | Population Healthy Nuclei (%) [1]: 49% and 29% | Population Hoechst High Intensity Objects (%) [1]: 14% and 15% | Population Membrane Permeable-Phenotype (%) [1]: 13% and 12% | Population Mitotic Cells (%) [1]: 76% and 57% | Population Normal (%) [1]: 85% and 84% | Population Pyknosed Nuclei (%) [1]: 31% and 53% | Total Cell Count [1]: 539 and 569 | Population Apoptotic (%) [2]: 28% and 14% | Population Fragmented Nuclei (%) [2]: 3% and 4% | Population Healthy Nuclei (%) [2]: 77% and 86% | Population Hoechst High Intensity Objects (%) [2]: 6% and 4% | Population Membrane Permeable-Phenotype (%) [2]: 2% and 6% | Population Mitochondria Different-Phenotype (%) [2]: 72% and 25% | Population Mitotic Cells (%) [2]: 71% and 85% | Population Normal (%) [2]: 93% and 95% | Population Pyknosed Nuclei (%) [2]: 19% and 9% | Population Tubulin-Different-Phenotype (%) [2]: 87% and 37% | Total Cell Count [2]: 1031 and 1115 | Population Apoptotic (%) [3]: 49% and 19% | Population Fragmented Nuclei (%) [3]: 19% and 16% | Population Healthy Nuclei (%) [3]: 39% and 65% | Population Hoechst High Intensity Objects (%) [3]: 24% and 11% | Population Membrane Permeable-Phenotype (%) [3]: 11% and 6% | Population Mitotic Cells (%) [3]: 50% and 80% | Population Normal (%) [3]: 75% and 88% | Population Pyknosed Nuclei (%) [3]: 41% and 18% | Population Tubulin-Different-Phenotype (%) [3]: 76% and 32% | Total Cell Count [3]: 506 and 516 | Population Fragmented Nuclei (%) [4]: 4% and 12% | Population Healthy Nuclei (%) [4]: 85% and 83% | Population Hoechst High Intensity Objects (%) [4]: 9% and 5% | Population Membrane Permeable-Phenotype (%) [4]: 3% and 4% | Population Mitotic Cells (%) [4]: 68% and 93% | Population Normal (%) [4]: 90% and 94% | Population Tubulin-Different-Phenotype (%) [4]: 77% and 27% | Total Cell Count [4]: 1011 and 1578

COc1ncc(-c2ccc3nccc(-c4ccnnc4)c3c2)cc1NS(=O)(=O)c1ccc(F)cc1F [OMIPALISIB]
Population Apoptotic (%) [1]: 60% | Population Fragmented Nuclei (%) [1]: 17% | Population Healthy Nuclei (%) [1]: 18% | Population Hoechst High Intensity Objects (%) [1]: 20% | Population Membrane Permeable-Phenotype (%) [1]: 2% | Population Mitochondria Different-Phenotype (%) [1]: 81% | Population Mitotic Cells (%) [1]: 39% | Population Normal (%) [1]: 80% | Population Pyknosed Nuclei (%) [1]: 64% | Population Tubulin-Different-Phenotype (%) [1]: 24% | Total Cell Count [1]: 255 | Population Apoptotic (%) [2]: 27% | Population Fragmented Nuclei (%) [2]: 8% | Population Healthy Nuclei (%) [2]: 14% | Population Hoechst High Intensity Objects (%) [2]: 6% | Population Membrane Permeable-Phenotype (%) [2]: 0% | Population Mitochondria Different-Phenotype (%) [2]: 37% | Population Mitotic Cells (%) [2]: 72% | Population Normal (%) [2]: 93% | Population Pyknosed Nuclei (%) [2]: 77% | Population Tubulin-Different-Phenotype (%) [2]: 16% | Total Cell Count [2]: 180 | Population Apoptotic (%) [5]: 62% | Population Fragmented Nuclei (%) [5]: 12% | Population Healthy Nuclei (%) [5]: 20% | Population Hoechst High Intensity Objects (%) [5]: 22% | Population Membrane Permeable-Phenotype (%) [5]: 0% | Population Mitochondria Different-Phenotype (%) [5]: 97% | Population Mitotic Cells (%) [5]: 37% | Population Normal (%) [5]: 77% | Population Pyknosed Nuclei (%) [5]: 67% | Population Tubulin-Different-Phenotype (%) [5]: 39% | Total Cell Count [5]: 238 | Population Apoptotic (%) [6]: 34% | Population Fragmented Nuclei (%) [6]: 4% | Population Healthy Nuclei (%) [6]: 12% | Population Hoechst High Intensity Objects (%) [6]: 6% | Population Membrane Permeable-Phenotype (%) [6]: 5% | Population Mitochondria Different-Phenotype (%) [6]: 42% | Population Mitotic Cells (%) [6]: 65% | Population Normal (%) [6]: 93% | Population Pyknosed Nuclei (%) [6]: 83% | Population Tubulin-Different-Phenotype (%) [6]: 26% | Total Cell Count [6]: 161 | Population Apoptotic (%) [3]: 47% | Population Fragmented Nuclei (%) [3]: 21% | Population Healthy Nuclei (%) [3]: 6% | Population Hoechst High Intensity Objects (%) [3]: 22% | Population Mitochondria Different-Phenotype (%) [3]: 71% | Population Mitotic Cells (%) [3]: 52% | Population Normal (%) [3]: 77% | Population Pyknosed Nuclei (%) [3]: 71% | Population Tubulin-Different-Phenotype (%) [3]: 50% | Total Cell Count [3]: 280 | Population Apoptotic (%) [4]: 29% | Population Fragmented Nuclei (%) [4]: 5% | Population Healthy Nuclei (%) [4]: 14% | Population Hoechst High Intensity Objects (%) [4]: 6% | Population Membrane Permeable-Phenotype (%) [4]: 0% | Population Mitochondria Different-Phenotype (%) [4]: 40% | Population Mitotic Cells (%) [4]: 70% | Population Normal (%) [4]: 93% | Population Pyknosed Nuclei (%) [4]: 79% | Population Tubulin-Different-Phenotype (%) [4]: 24% | Total Cell Count [4]: 178 | Population Apoptotic (%) [7]: 53% | Population Fragmented Nuclei (%) [7]: 14% | Population Healthy Nuclei (%) [7]: 20% | Population Hoechst High Intensity Objects (%) [7]: 24% | Population Membrane Permeable-Phenotype (%) [7]: 2% | Population Mitochondria Different-Phenotype (%) [7]: 91% | Population Mitotic Cells (%) [7]: 46% | Population Normal (%) [7]: 75% | Population Pyknosed Nuclei (%) [7]: 64% | Population Tubulin-Different-Phenotype (%) [7]: 52% | Total Cell Count [7]: 228 | Population Apoptotic (%) [8]: 37% | Population Fragmented Nuclei (%) [8]: 5% | Population Healthy Nuclei (%) [8]: 19% | Population Hoechst High Intensity Objects (%) [8]: 11% | Population Membrane Permeable-Phenotype (%) [8]: 3% | Population Mitochondria Different-Phenotype (%) [8]: 57% | Population Mitotic Cells (%) [8]: 63% | Population Normal (%) [8]: 88% | Population Pyknosed Nuclei (%) [8]: 75% | Population Tubulin-Different-Phenotype (%) [8]: 46% | Total Cell Count [8]: 150 | Population Fragmented Nuclei (%) [9]: 30% | Population Healthy Nuclei (%) [9]: 5% | Population Hoechst High Intensity Objects (%) [9]: 22% | Population Membrane Permeable-Phenotype (%) [9]: 0% | Population Mitochondria Different-Phenotype (%) [9]: 75% | Population Normal (%) [9]: 77% | Population Pyknosed Nuclei (%) [9]: 64% | Population Tubulin-Different-Phenotype (%) [9]: 41% | Total Cell Count [9]: 286 | Population Apoptotic (%) [10]: 44% | Population Fragmented Nuclei (%) [10]: 7% | Population Healthy Nuclei (%) [10]: 36% | Population Hoechst High Intensity Objects (%) [10]: 7% | Population Membrane Permeable-Phenotype (%) [10]: 1% | Population Mitochondria Different-Phenotype (%) [10]: 40% | Population Mitotic Cells (%) [10]: 55% | Population Normal (%) [10]: 92% | Population Pyknosed Nuclei (%) [10]: 55% | Population Tubulin-Different-Phenotype (%) [10]: 35% | Total Cell Count [10]: 181 | Population Apoptotic (%) [11]: 40% | Population Fragmented Nuclei (%) [11]: 20% | Population Healthy Nuclei (%) [11]: 24% | Population Hoechst High Intensity Objects (%) [11]: 21% | Population Membrane Permeable-Phenotype (%) [11]: 5% | Population Mitochondria Different-Phenotype (%) [11]: 76% | Population Mitotic Cells (%) [11]: 59% | Population Normal (%) [11]: 78% | Population Pyknosed Nuclei (%) [11]: 55% | Population Tubulin-Different-Phenotype (%) [11]: 57% | Total Cell Count [11]: 202 | Population Apoptotic (%) [12]: 38% | Population Fragmented Nuclei (%) [12]: 8% | Population Healthy Nuclei (%) [12]: 38% | Population Hoechst High Intensity Objects (%) [12]: 7% | Population Membrane Permeable-Phenotype (%) [12]: 0% | Population Mitochondria Different-Phenotype (%) [12]: 49% | Population Mitotic Cells (%) [12]: 61% | Population Normal (%) [12]: 92% | Population Pyknosed Nuclei (%) [12]: 54% | Population Tubulin-Different-Phenotype (%) [12]: 54% | Total Cell Count [12]: 163
